The sample as a whole holds a higher share of hits than the screen did.
ABCB1 inh: inhibitors of human ABCB1 transporter, ABCG2 counter-screen; 190,000 tested, 0.067% active; inhibition, % at 6.6 µM; CCRF-Adr cells, JC-1 efflux, flow cytometry; in the data active = inhibition above about 40%;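 note: 0% = vehicle and 100% = reference inhibitor; higher value means more JC-1 retained so stronger ABCB1 efflux block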
Target sequence (P08183 whole entry, looked up): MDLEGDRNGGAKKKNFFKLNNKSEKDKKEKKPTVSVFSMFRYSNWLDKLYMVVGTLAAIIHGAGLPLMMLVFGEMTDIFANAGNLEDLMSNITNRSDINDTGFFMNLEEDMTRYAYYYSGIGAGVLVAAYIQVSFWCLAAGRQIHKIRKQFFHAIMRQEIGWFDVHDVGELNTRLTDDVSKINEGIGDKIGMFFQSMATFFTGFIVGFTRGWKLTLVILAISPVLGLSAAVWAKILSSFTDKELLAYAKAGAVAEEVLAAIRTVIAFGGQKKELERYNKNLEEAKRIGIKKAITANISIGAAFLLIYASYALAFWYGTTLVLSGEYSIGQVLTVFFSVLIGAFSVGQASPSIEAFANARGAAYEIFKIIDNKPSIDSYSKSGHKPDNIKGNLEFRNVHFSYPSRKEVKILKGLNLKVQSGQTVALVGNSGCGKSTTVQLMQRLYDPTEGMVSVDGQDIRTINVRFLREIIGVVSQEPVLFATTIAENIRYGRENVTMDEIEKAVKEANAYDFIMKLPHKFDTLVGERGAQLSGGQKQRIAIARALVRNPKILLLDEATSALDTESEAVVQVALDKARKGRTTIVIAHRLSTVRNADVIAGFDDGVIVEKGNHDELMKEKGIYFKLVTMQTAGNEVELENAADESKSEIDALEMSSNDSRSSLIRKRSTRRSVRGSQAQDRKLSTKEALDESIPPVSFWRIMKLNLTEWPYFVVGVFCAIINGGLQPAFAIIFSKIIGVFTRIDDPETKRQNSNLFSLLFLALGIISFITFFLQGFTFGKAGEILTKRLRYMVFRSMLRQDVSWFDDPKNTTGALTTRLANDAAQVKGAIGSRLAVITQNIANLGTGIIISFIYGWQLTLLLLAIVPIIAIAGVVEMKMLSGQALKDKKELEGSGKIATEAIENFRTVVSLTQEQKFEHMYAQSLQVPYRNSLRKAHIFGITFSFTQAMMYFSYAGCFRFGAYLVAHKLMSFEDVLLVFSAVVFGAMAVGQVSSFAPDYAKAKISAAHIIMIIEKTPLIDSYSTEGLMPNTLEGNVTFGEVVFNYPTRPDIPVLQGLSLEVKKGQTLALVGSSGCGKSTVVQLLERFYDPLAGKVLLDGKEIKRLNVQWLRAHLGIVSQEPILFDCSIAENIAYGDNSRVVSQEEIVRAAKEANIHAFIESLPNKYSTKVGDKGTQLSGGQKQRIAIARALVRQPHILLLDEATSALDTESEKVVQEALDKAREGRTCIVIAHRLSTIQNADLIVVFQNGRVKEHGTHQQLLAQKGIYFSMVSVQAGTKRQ
FLuc stim CS: affects firefly luciferase, flagging false hits in luciferase stimulation screens; 200,000 tested, under 10 active; ATPlite luciferase biochemical, luminescence, 10 min; 0 = ATP-free wells, 1 = DMSO control; activation factor at 10 µM; AID 1027;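 active = luciferase activation factor, scaled between plate controls, of at least 2 with compound at 10 µM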
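System: luciferase plus luciferin reagent, cell-free; medium: PBS as buffer for the ATP substrate; dosing: test compounds dosed from 2 mM stocks in 100% DMSO; timing: 10 min post-reagent at room temperature; measured by: luminescence measurement of luciferase light output; evaluation: luciferase activation, seen as luminescence increase over controls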
FLuc inhib CS: Photinus pyralis luciferase inhibition counter-screen; 200,000 tested, 1.5% active; ATPLite firefly luciferase biochemical luminescence, 10 min; P08659; inhibition, % at 10 µM;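 active = inhibition above about 50% when tested at 10 µM, limit read from the data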
Diaphorase act: counter-screen for diaphorase-based assays: diaphorase activators and chemical reducers. activation factor at 20 µM. 190,000 tested, 0.005% active. Diaphorase/resazurin coupled assay, resorufin fluorescence, 16 min; stronger effect = higher value; 1 = vehicle wells, 0 = NADH-free wells;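 active = diaphorase activity raised at least twofold by the compound at 20 µM; inactive = activation factor below 2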
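Material: purified diaphorase enzyme from Clostridium kluyveri / Medium: HEPES pH 7.4 buffer with MgCl2 and Tween 20 / Schedule: enzyme reaction of 16 min at room temperature / Measured by: resorufin fluorescence, excitation 544 nm, emission 590 nm / Evaluation: rise in resorufin formation, marking diaphorase activation or chemical reduction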
ABCG2 inh: blocks JC-1 efflux by human ABCG2 transporter. Q9UNQ0. IgMXP3 cells, flow cytometry. inhibition, % at 6.6 µM. 190,000 tested, 0.1% active. AID 1325;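 active = inhibition above 80%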;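 note: 0% = DMSO and 100% = nicardipine control wells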
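Read-out basis: Efflux inhibition in percent versus controls | Test system: ABCG2 IgMXP3 and barcoded ABCB1 CCRF-Adr cell mix | Quantity: 3 million cells/mL in well | Schedule: 10 min at 25 °C | Control set: Nicardipine as high control, DMSO as low control | Reagent: JC-1 as fluorescent efflux pump substrate | Signal: Flow cytometry of retained JC-1 fluorescence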
ABCB6 inh MLPCN: human ABCB6 transporter inhibition; Q9NP58; K562-ABCB6 porphyrin accumulation, flow cytometry, 1 h; stronger effect = lower value; fluorescence ratio to DMSO, % at 10 µM; 360,000 tested, 0.19% active;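 active = fluorescence ratio to DMSO below 75%, the collection mean minus 3 SD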;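 note: signal is porphyrin accumulated inside mitochondria; 100% equals median channel fluorescence of DMSO control wells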
ABCB6 blocker 1: blocks the human ABCB6 transporter. shares compounds with ABCB6 inh MLPCN. K562-ABCB6 porphyrin accumulation, flow cytometry, 1 h; stronger effect = lower value. ratio response (% of DMSO), % at 10 µM. 700 tested, under 10 active. AID 602430;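 active = repeat-averaged ratio response below 75% of DMSO, the collection mean minus 3 SD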;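 note: median porphyrin fluorescence at 575 nm with 488 nm excitation from mitochondria; lower ratio means less porphyrin signal so ABCB6 inhibition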
The depositor's hits bear a star; nt = no result shown.

SMILES	ABCB1 inh	FLuc stim CS	FLuc inhib CS	Diaphorase act	ABCG2 inh	ABCB6 inh MLPCN	ABCB6 blocker 1
CCn1cnc2cc(NC(=O)c3cccs3)ccc21	1	0.5	51*	0.9	5	91	nt
CCOc1cc(C(=O)NCc2ccc(-c3nc4ccccc4o3)cc2)cc(OCC)c1OCC	0	1	-4	1	0	70*	98
CCOC(=O)[C@H]1[C@H]2COc3cc(OC)ccc3[C@@H]2N2C(=O)N(c3cccc(F)c3)C(=O)[C@@]12C	nt	nt	nt	nt	nt	99	nt
Cc1ccccc1S(=O)(=O)N(C)C[C@@H]1OCc2ccccc2-c2c(n(C)c3ccccc23)C(=O)N([C@H](C)CO)C[C@@H]1C	nt	nt	nt	nt	nt	106	nt
CC(=O)N1CCC(N(CCCOC(C)C)S(=O)(=O)c2ccc([N+](=O)[O-])cc2)CC1	nt	nt	nt	nt	nt	95	nt
COc1cccc(-c2nnc(-c3ccco3)o2)c1	0	0.5	54*	1	0	67*	97
CCSc1nc(C)c(C)c(=O)[nH]1	nt	nt	nt	nt	nt	72*	98
CCOC(=O)C1CCN(S(=O)(=O)c2ccc(Cl)cc2OC)CC1	0	1	-4	0.9	0	98	nt
CCCCCN(C(=O)CCC(=O)OCC(=O)NCCc1ccccc1)c1c(N)n(CCCC)c(=O)[nH]c1=O	nt	nt	nt	nt	nt	93	99
Cn1c(CN2CCCC2)c(C#N)c2ccccc21	0	1	-3	1	1	91	nt
O=C1S/C(=C\c2ccc(N3CCOCC3)o2)C(=O)N1c1ccccc1	0	1	5	0.7	1	109	nt
Cc1cccc(OCCCC(=O)N2CCCCCC2)c1C	nt	nt	nt	nt	nt	99	nt
CCOC(=O)Cc1csc(NC(=S)NC(=O)c2ccc([N+](=O)[O-])cc2)n1	1	0.6	43	0.6	45	102	nt
CC(C)(C)c1ccc(CC(=O)N2CCC2(C)C(=O)NS(=O)(=O)c2cccc(F)c2)cc1 (centres undefined)	nt	nt	nt	nt	nt	98	102
CC1CCN(c2ccc3nnc(CCC(=O)NCCCOC(C)C)n3n2)CC1	nt	nt	nt	nt	nt	99	99
Cc1ccc(C(=O)Nc2ccc(-c3csc(C)n3)cc2)cc1	0	0.8	24	1	0	85	nt
Cc1ccc2nc(-c3cccnc3)oc2c1	0	0.6	39	0.8	5	101	nt
Cc1cccn2c(=O)c3cc(S(=O)(=O)c4ccccc4)c(=N)n(Cc4ccco4)c3nc12	-1	1	-4	nt	-2	66*	104
O=C(CCc1ccccc1)NCCc1ccc(F)cc1	nt	nt	nt	nt	nt	92	nt
Cc1c(NC(=O)C(C)Oc2ccc(Br)cc2)c(=O)n(-c2ccccc2)n1C (centres undefined)	nt	nt	nt	nt	nt	90	nt
Clc1nnc(Cl)c2c1ncn2Cc1ccccc1	nt	nt	nt	nt	nt	73*	100
CCCC1=NN(c2ccc([N+](=O)[O-])cc2)C(=O)/C1=C/N(C)C	1	1	-3	0.8	27	103	nt
CCOC(=O)C1CCN(C(=O)c2ccccc2)C(CC)C1=O (centres undefined)	nt	nt	nt	nt	nt	88	nt
c1ccc(OCCNc2ccn3nc(-c4ccc(OCCN5CCOCC5)cc4)cc3n2)cc1	nt	nt	nt	nt	nt	74*	100
COC(/C(=N/O)c1ccc(Cl)cc1)c1ccccc1 (centres undefined)	nt	nt	nt	nt	nt	96	nt
SMILES	ABCB1 inh	FLuc stim CS	FLuc inhib CS	Diaphorase act	ABCG2 inh	ABCB6 inh MLPCN	ABCB6 blocker 1
CC(=O)Nc1ccc(-c2ccnc3c2CC(C(=O)Nc2ccccc2)O3)cc1 (centres undefined)	nt	nt	nt	nt	nt	101	95
CC(C)(C)NC(=O)c1cccc(NC(=O)c2cccc(O)c2)c1	1	0.9	10	0.9	5	63*	101
CC(C)NC(=O)c1cc2c(s1)CCCC2	2	1	5	1.1	22	96	nt
CCN(CC)S(=O)(=O)c1ccc(C)c(NC(=O)CN2C(=O)NC3(CCCC3)C2=O)c1	nt	nt	nt	nt	nt	74*	96
Clc1ccc(CNc2nc(N3CCOCC3)nc(N3CCOCC3)n2)cc1	1	1	-2	0.9	5	11*	97
OCC1CCCN(C(=S)Nc2ccc(Oc3ccccc3)cc2)C1 (centres undefined)	0	0.9	6	1	3	98	nt
COc1ncnc2c1ncn2CCCN(CCCc1ccccc1)CCCn1cnc2c(OC)ncnc21	nt	nt	nt	nt	nt	99	nt
O=C(COc1ccc(S(=O)(=O)N2CCCC2)cc1)N1CCCC1	nt	nt	nt	nt	nt	98	nt
c1csc(CNc2ccn3nc(-c4ccc(OCCN5CCOCC5)cc4)cc3n2)c1	nt	nt	nt	nt	nt	106	nt
O=C(c1ccccc1)N1CCC(c2nc3c(nnn3Cc3ccccc3Cl)c(=O)[nH]2)CC1	0	1	-1	1	18	98	102
CC1(C(=O)NS(=O)(=O)c2ccc(C#N)cc2)CCN1C(=O)CCc1ccc(Cl)cc1Cl (centres undefined)	nt	nt	nt	nt	nt	73*	100
O=C(CCCn1cnc([N+](=O)[O-])n1)Nc1cccc(Cl)c1Cl	0	1	-3	1	1	72*	104
Cc1cnc(C(=O)OCc2csc(CC(=O)Nc3ccccc3C)n2)cn1	nt	nt	nt	nt	nt	100	nt
CCc1ccc(CNC(=O)C2Cc3cc(S(=O)(=O)N4CCCC4)ccc3N2C(C)=O)cc1 (centres undefined)	nt	nt	nt	nt	nt	5.0*	99
